Source: PubChem
HSP90 inh – HSP90 refolding inhibition in rabbit reticulocyte lysate; 290,000 tested, 0.91% active; inhibition, % at 5.6 µM; AID 1789; luciferase refolding luminescence, 3 h;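 active = inhibition above the screen-wide mean plus 3 SD, computed separately per campaign, cut at about 16% in these data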;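 note: inhibitors lower the luminescence because luciferase stays unfolded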
NS3 helicase inh – blocks Hepatitis C virus NS3 helicase unwinding; NS3 helicase DNA unwinding, Cy5 molecular beacon fluorescence; inhibition, % at 10.9 µM; 290,000 tested, 0.56% active; AID 1800;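 active = inhibition above the mean of all tested compounds plus 3 SD, set per campaign, cut at about 35% in these data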
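Compound dosing – single dose, 10.9 µM nominal final, DMSO 0.8% final · System – NS3 helicase fragment of HCV · Buffer or medium – MOPS pH 6.5, MgCl2, DTT, Tween20, BSA · Signal – Cy5 beacon fluorescence read at start and 1 h · Also added – annealed dual-labelled DNA beacon duplex, ATP-started · Schedule – 1 h at 25 °C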
HSF1 inhib – HSF1 inhibition | 300,000 tested, 0.77% active | activity change, negative = inhibition, % at 7.5 µM (by protocol) | NIH3T3-HGL HSE-luciferase, MG132-induced, luminescence 8 h; stronger effect = lower value;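 active = more than half of replicate wells show activity change below -50%, luminescence cut by over half; inconclusive = some wells, but at most half, below -50%; inactive = no replicate well below -50%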;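 note: luciferase reports HSF-1 transcriptional activity via heat shock element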
HSF1 activator – increases HSF-1 driven luciferase reporter signal; activation, % at 9 µM; NIH3T3-HGL HSF-1 luciferase reporter, MG132, 8 h; 100% = twice DMSO control signal; 300,000 tested, 1.7% active;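 active = mean replicate activation of at least 50% with a set share of replicates each reaching 50%; inconclusive = only one of those two conditions met; inactive = mean below 50% and too few replicates reaching it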
Hep lipid drop – modulators of hepatic lipid droplet formation | AML12 mouse hepatocytes, oleate lipid droplets, BODIPY imaging | inhibition, % at 6.5 µM | AID 1656 | 240,000 tested, 0.4% active;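 active = lipid droplet intensity inhibited by at least 50%, with more than 500 cells counted; inconclusive = wells with under 300 cells, treated as cytotoxic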
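System: AML12 hepatocytes (mouse). Probe or stimulus: oleic acid at 100 µM to induce lipid droplet formation. Times: overnight treatment with compound plus oleate. Detection: Image-based BODIPY and DAPI two-channel analysis. Evaluation: percent inhibition of filter-corrected integrated lipid droplet intensity per well.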
Numbers stand for hits; . = inactive; ? = inconclusive; / = not tested or not shown. Sampled rows, rich in hits. Any-hit rate of the full collection: about 3.8%.

SMILES | HSP90 inh | NS3 helicase inh | HSF1 inhib | HSF1 activator | Hep lipid drop
COC(=O)c1cc(=O)n(Cc2cccs2)c(=Nc2ccc(F)cc2)s1 | . | . | . | 52.1 | .
COc1ccc(-n2c(C)cc(/C=C3\SC(=S)NC3=O)c2C)cc1 | . | . | . | . | .
CN(C)C=NC(=O)c1cc(C(=O)c2ccc(C(C)(C)C)cc2)c[nH]1 | . | . | . | 50 | .
CCOc1ccc(NC(=O)Cc2c(C(=O)O)n(C)c3ccccc23)cc1 | . | . | . | . | /
OC(CN1c2ccccc2Sc2ccccc21)Cn1nnc2ccccc21 (stereo not drawn) | . | . | . | 63 | .
O=C(CCCNC(=O)/C(=C\c1ccccc1F)NC(=O)c1ccccc1)OCc1ccccc1 | . | . | -56 | . | /
CCOCCCNC(=O)c1cc(Nc2ccc(OC)cc2OC)nc2ccccc12 | . | . | . | . | .
COc1ccc(CCNC(=O)c2cc(COc3c(C)cccc3C)on2)c(OC)c1 | . | . | . | 56 | .
O=C(Cn1ncc(Cl)c(Cl)c1=O)c1ccc(Cl)cc1 | . | . | . | 56 | .
CCCn1c(C)cc(C(=O)COc2ccc(-c3nnco3)cc2)c1C | 16.4 | . | / | / | .
Cc1cc(C)c2c(=O)[nH]c(SCC(=O)c3ccc(C)c(C)c3)nc2n1 | . | . | . | . | .
Cn1c(SCC(=O)NCCc2ccccc2)ncc(C(=O)Nc2ccccc2)c1=O | / | / | . | . | /
O=C(Nc1ccc2c(c1)OCCO2)NC1(C(F)(F)F)Oc2ccccc2O1 | . | . | -67 | . | /
CC(NC(=O)c1cc(S(=O)(=O)N2CCOCC2)ccc1N1CCCC1)c1ccc(Cl)c(Cl)c1 (stereo not drawn) | / | / | . | . | /
Cn1cnc(S(=O)(=O)N2CCN(c3ccc(Cl)cc3)CC2)c1 | . | . | . | . | .
CC(NC(=O)Cn1cnc([N+](=O)[O-])n1)c1ccccc1 (stereo not drawn) | 16.3 | . | . | . | /
CSc1ccccc1NC(=O)CSc1nnc(CNC(=O)c2ccccc2F)n1C | . | . | . | . | .
CCN1CC(CN(C)Cc2nc(COc3ccccc3)no2)CC1=O (stereo not drawn) | . | . | . | 54.8 | .
S=C(Nc1ccccc1)N1CCCCC1 | . | . | . | . | /
Cc1ccc(C)c(S(=O)(=O)N2CCN(C(=O)C3CCN(C(=O)c4ccc(F)cc4)CC3)CC2)c1 | / | / | . | . | /
C=CCN(C(=O)CCc1ccccc1OC)c1nc(-c2ccc(S(C)(=O)=O)cc2)cs1 | . | . | . | 57.9 | .
CS(=O)(=O)c1nc(-c2ccc(Br)cc2)cc(-c2ccccc2)c1C#N | . | . | . | . | .
N#CC1=C(N)N(c2ncn[nH]2)C2=C(C(=O)CCC2)C1c1ccccc1 (stereo not drawn) | . | . | . | . | .
CC(C)CNS(=O)(=O)c1ccc(CCC(=O)Nc2cc(Cl)ccc2Oc2ccccc2)cc1 | . | . | . | . | .
CCOC(=O)c1sc(NC(C)=O)cc1C | . | . | . | . | .
SMILES | HSP90 inh | NS3 helicase inh | HSF1 inhib | HSF1 activator | Hep lipid drop
COc1ccc(OCC(=O)Nc2ccc(NC(=O)c3cccs3)cc2)cc1 | . | . | . | . | .
COc1ccccc1NC(=O)C(C)Sc1nc2ccccc2c(=O)n1CC1CCCO1 (stereo not drawn) | / | / | . | . | /
Cc1cccc(NS(=O)(=O)c2csc(C(N)=O)c2)c1C | . | . | . | . | .
Cc1cc(C(=O)Nc2nc(-c3ccccn3)cs2)ccc1[N+](=O)[O-] | . | . | . | . | .
O=C(NC(=S)Nc1ccc(CN2CCCCC2)cc1)c1cccc(OCc2ccccc2)c1 | . | . | . | . | /
CCOc1cc(/C=C\[N+](=O)[O-])ccc1OCC(=O)N1CCOCC1 | . | . | . | 310 | .
CCCCCc1cc(O)c2c(C)cc(=O)oc2c1 | . | . | . | . | .
CCOC(=O)c1c(-c2ccccc2)cn2ccccc12 | . | . | . | . | /
CC(C)C[C@H](NC(=O)OC(C)(C)C)C(=O)N[C@@H](CO)[C@H](O)[C@@H]1C[C@@H]1C(=O)N1CCCC1 | . | . | . | . | .
COC(=O)C1=NN(C(=O)c2ccccc2)C(O)(c2ccc([N+](=O)[O-])cc2)C1 (stereo not drawn) | . | . | . | 272.6 | .
O=C(c1ccccn1)c1ccc2ccccc2n1 | . | . | . | 59 | .
CC(=O)NS(=O)(=O)c1ccc(NC(=O)CSc2ccc(C)cc2)cc1 | . | . | . | . | .
CC(=O)Nc1nc(Cn2nnc(-c3ccc4c(c3)OCO4)n2)nc(N(C)C)n1 | . | . | . | . | .
COc1ccc(C(C[N+](=O)[O-])C2(c3ccc(OC)c(OC)c3)C(=O)c3ccccc3C2=O)cc1 (stereo not drawn) | . | . | . | 214 | .
CCOc1ccc2c(c1)[N+](C)(C)C(C)(C)C=C2C | . | . | -80 | . | .
O=C1NC(=Nc2ccc3ccccc3c2)S/C1=C/c1ccco1 | . | . | . | . | .
CCOc1cccc(C(=O)Nc2ccccc2C(=O)N2CCOCC2)c1 | . | . | . | . | .
COc1cc(=O)[nH]c(SCC(=O)Nc2nc3c(s2)CCCC3)n1 | . | . | -85.7 | . | .
COCCCn1c(-c2cccc(Cl)c2)nc2c1c(=O)[nH]c(=O)n2Cc1ccccc1 | . | . | . | . | .
CC1(C(=O)O)C=CC2(CCCCC2)N1C(=O)c1ccccc1 (stereo not drawn) | . | . | . | . | .
O=C(COc1ccc(Cl)cc1)NCCCNC(=O)c1ccccn1 | . | . | . | 84 | .
O=c1c(-c2cnn(-c3ccccc3)c2)coc2cc(O)ccc12 | . | . | . | 94 | .
O=C(CSC1=NCCS1)Nc1cccc2ccccc12 | . | . | . | . | .
Cc1ccc2nc(NC(=O)CSCC(=O)OCC(=O)c3ccc(Br)cc3)sc2c1 | 50 | . | -66 | . | /
O=C(/C=C/c1ccc(F)cc1)c1cc(Br)ccc1O | . | . | . | . | .
SMILES | HSP90 inh | NS3 helicase inh | HSF1 inhib | HSF1 activator | Hep lipid drop
Cc1ccccc1-c1cc(=O)c2c(O)cccc2o1 | / | / | . | 57 | .
CCN1CCN(Cc2ccc(NC(=O)c3ccc(C)c(NC(=O)c4nccn4C)c3)cc2C(F)(F)F)CC1 | / | / | . | . | .
CC(C)NC(=O)Cn1cc(S(=O)(=O)N2CCCC2)c(S(=O)(=O)N2CCCC2)c1 | . | . | . | . | .
COc1cccc(CC2(CO)CCN(S(=O)(=O)c3ccc(OC)cc3OC)CC2)c1 | . | . | -55.9 | . | .
Cc1ccc2nc(SCC(=O)NCc3ccc(F)cc3)[nH]c2c1 | . | . | . | 65 | .
Cc1ccc(C(c2c(C)nn(-c3ccccc3)c2N)c2c(C)nn(-c3ccccc3)c2N)cc1 | . | . | . | 93 | .
COC(=O)CSc1nc2cc(C)ccc2cc1C#N | . | . | . | 65 | /
Cc1cc(C)cc(NC(=O)NC2CCN(CC(=O)Nc3c(C)cc(C)cc3C)CC2)c1 | . | . | / | / | /
CC(C)(C)C(=O)Nc1ccccc1N1CCN(c2ccc(F)cc2)CC1 | . | . | . | . | .
Cc1ccc(C(=O)C(C)OC(=O)Cn2c(C)csc2=O)cc1 (stereo not drawn) | . | . | . | . | .
CN(C)C(=O)c1nc2ccc(Cl)cn2c1CN1CCCC(OCc2cccnc2)C1 (stereo not drawn) | . | . | . | . | .
Cc1cccc(-n2ncc3c(NCc4ccc5c(c4)OCO5)ncnc32)c1 | . | . | . | . | .
Cc1cccc(N(CC(=O)Nc2ccccc2-c2ccccc2)S(=O)(=O)c2ccccc2)c1C | . | . | . | 53.4 | .
